pIC50: −log10 of the molar value. Active and inactive are the calls of the source. The calls are words filed in the database; no cut-off is given here.
Key:
[1] = target: HTH-type transcriptional regulator EthR (Mycobacterium smegmatis (strain ATCC 700084 / mc(2)155)) (UniProt A0R666); test: Binding affinity to Mycobacterium smegmatis mc2 155 EthR assessed as protein thermal unfolding at 20 uM by SYPRO Orange dye based thermal shift assay; settings: Mycolicibacterium smegmatis MC2 155
Method in brief: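 Purified EthR (10 μM final) was mixed with 20 μM ligand, 2.5× SYPRO Orange and 1% DMSO in EthR buffer. Samples were heated from 37 to 85 °C at 0.04 °C/s in a qPCR instrument, with fluorescence read at Ex/Em 465/510 nm. Tm was taken as the sigmoid inflection, and ΔTm as holo minus apo Tm. Values are the mean of two experiments.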

[2] = target: HTH-type transcriptional regulator EthR (Mycobacterium smegmatis (strain ATCC 700084 / mc(2)155), UniProt A0R666); test: Inhibition at EthR in Mycobacterium smegmatis mc2 155 assessed as reactivation of beta-glucuronidase activity measured over 48 hrs by Spectrophotometry; set-up: species or system Mycolicibacterium smegmatis MC2 155
Method in brief: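 The reporter was M. smegmatis mc²155 carrying P1 (single-copy, hsp60-driven ethR overexpression) and P2 (uidA under the ethA promoter/operator). Culture at OD600 0.2 was mixed with MUG and compound in 10% DMSO solution. MU fluorescence (ex 390/[…]) was read at 0, 24 and 48 h at 37 °C. IC50 came from dose–response; the P2-only strain served as positive control.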

[3] = target: HTH-type transcriptional regulator EthR (Mycobacterium tuberculosis) (UniProt P9WMC1); test: Inhibition of EthR in Mycobacterium tuberculosis H37Rv-GFP infected in mouse Raw 264.7 cells assessed as boosting of 0.1 uM ethionamide-induced microbial growth inhibition at 10 uM by automated fluorescent confocal microscopy; assay type: cell-based
[4] = system: Mycobacterium tuberculosis; test: Antituberculosis activity against Mycobacterium tuberculosis H37Rv-GFP infected in mouse Raw 264.7 cells assessed as microbial growth inhibition at 10 uM by automated fluorescent confocal microscopy; assay type: functional, organism-based
Method in brief: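 Raw264.7 macrophages were infected with H37Rv-GFP (MOI 1:1, 2 h, 37 °C, shaking). Extracellular bacilli were killed with 20 μM amikacin for 1 h, then infected cells were incubated with compound at 10 μM alone for 5 days (37 °C, 5% CO2). After SYTO 60 staining, confocal imaging (488/635 nm) gave the percentage of infected cells; values are the average of two replicates.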

Sequence of HTH-type transcriptional regulator EthR (Mycobacterium tuberculosis) (P9WMC1 whole entry): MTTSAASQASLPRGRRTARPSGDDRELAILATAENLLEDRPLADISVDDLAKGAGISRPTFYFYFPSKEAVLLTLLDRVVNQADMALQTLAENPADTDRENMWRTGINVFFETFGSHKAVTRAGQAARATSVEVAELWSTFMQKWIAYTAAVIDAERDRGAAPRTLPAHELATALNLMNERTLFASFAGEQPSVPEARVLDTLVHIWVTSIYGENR
Sequence of HTH-type transcriptional regulator EthR (Mycobacterium smegmatis (strain ATCC 700084 / mc(2)155), UniProt A0R666) (A0R666 whole entry): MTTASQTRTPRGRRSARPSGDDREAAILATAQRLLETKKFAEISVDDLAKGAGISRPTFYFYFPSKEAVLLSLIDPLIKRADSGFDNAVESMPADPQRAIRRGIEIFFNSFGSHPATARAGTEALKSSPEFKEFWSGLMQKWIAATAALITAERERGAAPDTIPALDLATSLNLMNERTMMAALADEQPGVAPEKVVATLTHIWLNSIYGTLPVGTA
Sequence of HTH-type transcriptional regulator EthR (Mycobacterium smegmatis (strain ATCC 700084 / mc(2)155)) (A0R666 whole entry): as above

Compound	inhibition [1]	growth inhibition (GI) [3] [%]	ΔTm [1] [°C]	also measured
COc1cccc(O)c1	Active	–	–	–
Cc1ccc(OCC(=O)Nc2ccc(-c3nc4ncccc4o3)cc2)c(C)c1	–	–	–	pIC50 [2]: > 5.00
O=C(CCl)Nc1ccc2c(c1)OCO2	Active	–	–	–
COc1cccc(NC(=O)COc2ccc(C(F)(F)F)cc2)c1	–	-1.5	5	–
O=C(CCl)Nc1ccccc1	Active	–	–	–
Cc1ccc(-n2nc3ccc(NC(=O)COc4ccccc4C)cc3n2)cc1	–	10.9	6.4	pIC50 [2]: 5.54
O=C(COc1ccc(F)c(F)c1)Nc1ccc(Oc2ccccc2)cc1	–	-13.5	5.7	–
COc1ccccc1NC(=O)CCl	inactive	–	–	–
COc1cccc(OCC(=O)Nc2ccc(Cl)c(Cl)c2)c1	–	26.7	6.8	–
O=C(COc1ccc(C(F)(F)F)cc1)Nc1ccc(Cl)c(Cl)c1	–	-8.4	8.1	–
N#Cc1ccc(NC(=O)COc2cccc(Oc3ccccc3)c2)cc1	–	-8.9	6.7	–
COc1ccc(N(C)C(=O)CCl)cc1	Active	–	–	–
O=C(COc1ccc(Cl)cc1)Nc1ccc(Cl)c(Cl)c1	–	-17.9	6.9	–
O=C(COc1cccc(Oc2ccccc2)c1)Nc1ccc2c(c1)OCO2	–	5.7	8.2	–
O=C(COc1cccc(Oc2ccccc2)c1)Nc1ccc(Cl)c(Cl)c1	–	-1.6	8.9	–
COc1cccc(OCC(=O)Nc2ccc(Cl)cc2)c1	–	92.6	6.1	–
O=C(CCl)Nc1ccc(Oc2ccccc2)cc1	Active	–	–	–
COc1ccc(OCC(=O)Nc2ccc(Cl)c(Cl)c2)cc1	–	-0.6	6.1	–
N#Cc1cccc(NC(=O)COc2cccc(Oc3ccccc3)c2)c1	–	-7.2	5.7	–
COc1cccc(SCC(=O)Nc2ccc(-c3nc4ccccc4s3)cc2)c1	–	–	6.2	–
O=C(COc1cccc(Oc2ccccc2)c1)Nc1ccccc1	–	2.2	6.1	–
O=C(CCl)Nc1ccc(-c2nc3ccccc3s2)cc1	Active	–	–	–
COc1cccc(OCC(=O)Nc2ccc(-c3ccccc3)cc2)c1	–	-2.9	7	–

Compound	inhibition [1]	growth inhibition (GI) [3] [%]	ΔTm [1] [°C]	also measured
O=C(CCl)N(Cc1ccccc1)c1ccccc1	inactive	–	–	–
O=C(CCl)N(c1ccccc1)C1CCCCC1	inactive	–	–	–
O=C(COc1ccc(-c2ccccc2)cc1)Nc1ccc2c(c1)OCO2	–	-3	7	–
O=C(COc1ccc(Cl)cc1Cl)Nc1ccc2nc3n(c(=O)c2c1)CCCC3	–	–	–	pIC50 [2]: > 5.00
Oc1ccc(C(F)(F)F)cc1	Active	–	–	–
COc1cccc(OCC(=O)Nc2ccc(-c3nc4ccccc4s3)cc2)c1	–	67.6	9.9	growth inhibition (GI) [4]: inactive
O=C(COc1ccc(F)c(F)c1)Nc1ccc(C(F)(F)F)cc1	–	-12.5	5.6	–
N#Cc1cccc(OCC(=O)Nc2ccc(-c3nc4ccccc4s3)cc2)c1	–	53.4	8.1	–
CCOc1ccc(NC(=O)CCl)c(Oc2ccccc2)c1	inactive	–	–	–
COc1ccc(NC(=O)CCl)cc1	Active	–	–	–
O=C(COc1ccc(C(F)(F)F)cc1)Nc1ccc2c(c1)OCO2	–	1.4	6.2	–
Cc1ccc2cc(NC(=O)COc3ccccc3F)ccc2n1	–	83.2	5.1	–
COc1cccc(OCC(=O)Nc2ccc3nc(C)ccc3c2)c1	–	6.5	6.6	–
O=C(CCl)Nc1ccc(Cl)c(Cl)c1	Active	–	–	–
COc1cccc(OCC(=O)Nc2ccc(Oc3ccccc3)cc2)c1	–	-17.5	6.7	–
Cc1ccc2cc(NC(=O)CCl)ccc2n1	Active	–	–	–
O=C(CCl)N1CCCc2ccccc21	Active	–	–	–
CN(C(=O)CCl)c1ccccc1	Active	–	–	–
O=C(CCl)Nc1ccccc1-c1ccccc1	inactive	–	–	–
Oc1cccc(Oc2ccccc2)c1	Active	–	–	–
Cc1ccc(OCC(=O)Nc2ccc(Cl)c(Cl)c2)cc1	–	-10.4	6.8	–
O=C(COc1ccc(Cl)c(Cl)c1)Nc1ccc(C(F)(F)F)cc1	–	-5.4	7.5	–
